Active and inactive are the calls of the source. The calls are words filed in the database; no cut-off is given here.
Assays:
[1] = system: KB; assay: Induction of ROS generation in human KB cells at 30 uM incubated for 72 hrs by APF probe-based flow cytometer analysis relative to control; format: functional
In short: (§1)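 Cells were treated with 30 μM compound. Highly reactive oxygen species were detected with the APF probe, and APF mean fluorescence intensity was measured by FACS and normalized to solvent control.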

[2] = organism: Homo sapiens; assay: Displacement of folate-FITC from folate receptor in human KB cells at 25 to 1000 pmol incubated for 10 mins by FITC staining-based FACS analysis; format: cell-based
In short: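 Competition binding in 0.5·10^6 KB cells per experiment. Compound at 25, 50, 100, 250, 500 or 1000 pmol was combined with 50 pmol Folate-FITC. Cell-bound fluorescence was read by FACS as MFI on channel PL-1. Mean ± SEM, N ≥ 5.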

[3] = system: KB; assay: Cytotoxicity against human KB cells in low folate medium assessed as reduction in metabolic activity at 1 to 150 uM incubated for 24 to 72 hrs by MTS assay; format: functional, cell-based
In short: (§2)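 MTS metabolic-activity assay in low folate RPMI-1640 with 10% dialyzed FCS and 2 nM FA. Compound concentrations ran from 1 to 150 μM, with incubation for 24, 48 and 72 h. IC50 values were derived from the concentration-response data.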

[4] = system: IGROV-1; assay: Cytotoxicity against human IGROV1 cells in low folate medium assessed as reduction in metabolic activity at 1 to 150 uM incubated for 24 to 72 hrs by MTS assay; format: functional, cell-based; in short: as §2
[5] = Retention time of the compound by LC-MS analysis; format: physicochemical
[6] = system: MCF7; assay: Cytotoxicity against human MCF7 cells in low folate medium assessed as reduction in metabolic activity at 1 to 150 uM incubated for 24 to 72 hrs by MTS assay; format: ADME, cell-based; details: mcf7, 150 µM; in short: as §2
[7] = system: MCF7; assay: Induction of ROS generation in human MCF7 cells at 30 uM incubated for 72 hrs by APF probe-based flow cytometer analysis relative to control; format: cell-based; details: mcf7, 72 h; in short: as §1
[8] = system: MCF7; assay: Cytotoxicity against human MCF7 cells in high folate medium assessed as reduction in metabolic activity at 50 uM incubated for 24 to 72 hrs by MTS assay; format: ADME, cell-based; details: mcf7, 50 µM
In short: (§3)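 MTS assay in standard high folate medium (RPMI-1640 containing 2.3 μM FA, 10% FCS). Cells were treated with 30 or 50 μM compound for 24, 48 and 72 h. Metabolic activity was compared with solvent control.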

[9] = system: KB; assay: Cytotoxicity against human KB cells in high folate medium assessed as reduction in metabolic activity at 30 uM incubated for 24 to 72 hrs by MTS assay; format: functional, cell-based; in short: as §3
[10] = system: IGROV-1; assay: Cytotoxicity against human IGROV1 cells in low folate medium assessed as metabolic activity at 50 uM incubated for 72 hrs by MTS assay relative to control; format: functional
In short: (§4)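 MTS metabolic-activity assay under low folate conditions (RPMI-1640, 10% dialyzed FCS, supplemented with 2 nM FA). Compounds were added as free ligand at 30 or 50 μM for 24, 48 and 72 h. Activity is expressed relative to DMSO control. Each treatment was run in triplicate and each experiment three times; mean ± SEM.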

[11] = system: IGROV-1; assay: Cytotoxicity against human IGROV1 cells in low folate medium assessed as metabolic activity at 30 uM incubated for 72 hrs by MTS assay relative to control; format: functional; in short: as §4
[12] = (§5) Cytotoxicity against human MCF7 cells in low folate medium assessed as metabolic activity at 50 uM incubated for 72 hrs by MTS assay relative to control; format: ADME, cell-based; details: MCF7 cells, read-out: Activity; in short: as §4
[13] = system: KB; assay: Cytotoxicity against human KB cells in low folate medium assessed as metabolic activity at 50 uM measured after 72 hrs by MTS assay relative to control; format: functional; in short: as §4
[14] = (§6) Cytotoxicity against human MCF7 cells in low folate medium assessed as metabolic activity at 30 uM incubated for 72 hrs by MTS assay relative to control; format: ADME, cell-based; details: MCF7 cells, read-out: Activity; in short: as §4
[15] = system: KB; assay: Cytotoxicity against human KB cells in low folate medium assessed as metabolic activity at 30 uM measured after 72 hrs by MTS assay relative to control; format: functional; in short: as §4
[16] = system: DNA; assay: Induction of Escherichia coli XL1 Blue pUC18 DNA cleavage assessed as turnover frequency in presence of DTT and 1 equivalent of (NH4)2Fe(SO4)2.6H2O at 1 uM by agarose gel electrophoresis method; format: nucleic-acid assay
In short: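 Supercoiled pUC18 plasmid DNA was incubated at 37 °C with 1 μM iron complex in the presence of DTT as reductant. Strand cleavage was followed and turnover frequency determined.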

[17] = Stability in pH 8.5 tris-HCl buffer assessed as cleavage of compound in presence of Fe(ClO4)2 and GSH incubated for 20 mins by LC-MS analysis; format: physicochemical; details: pH 8.5, 20 min
In short: (§7)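 Conjugate kept in tris-HCl buffer pH 8.5 with two equivalents of Fe(ClO4)2 and 5 mM glutathione. LC-MS was used to follow in situ iron-complex formation and disulphide cleavage products at 5 min, 20 min and for a further 3 h.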

[18] = Stability in pH 8.5 tris-HCl buffer assessed as compound cleavage in presence of Fe(ClO4)2 and GSH after 5 mins by LC-MS analysis; format: physicochemical; details: pH 8.5, 5 min; in short: as §7
[19] = Binding affinity to iron assessed as formation of iron complex in the presence of Fe(ClO4)2 and GSH after 5 mins by LC-MS analysis; in short: as §7
[20] = system: KB; assay: Cytotoxicity against human KB cells in high folate medium assessed as reduction in metabolic activity at 30 uM incubated for 24 to 72 hrs in the presence of excess folic acid by MTS assay; format: functional, cell-based
In short: (§8)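 Competition MTS assay in standard RPMI medium (high folate). Cells were co-treated with 30 μM compound plus 150 μM FA, or with 150 μM FA alone, for 24, 48 and 72 h, and metabolic activity was read by MTS.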

[21] = system: MCF7; assay: Cytotoxicity against human MCF7 cells in high folate medium assessed as reduction in metabolic activity at 30 uM incubated for 24 to 72 hrs in the presence of excess folic acid by MTS assay; format: ADME, cell-based; details: mcf7, 30 µM; in short: as §8
[22] = system: IGROV-1; assay: Cytotoxicity against human IGROV1 cells in high folate medium assessed as reduction in metabolic activity at 30 uM incubated for 24 to 72 hrs in the presence of excess folic acid by MTS assay; format: functional, cell-based; in short: as §8
[23] = system: MCF7; assay: as §5; format: ADME, cell-based; details: mcf7, 72 h, 50 µM; in short: as §4
[24] = system: MCF7; assay: as §6; format: ADME, cell-based; details: mcf7, 72 h, 30 µM; in short: as §4
[25] = system: KB; assay: Cytotoxicity against human KB cells in low folate medium assessed as reduction in metabolic activity at 50 uM measured after 48 hrs by MTS assay; format: functional, cell-based
In short: (§9)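 MTS assay on KB cells under low folate conditions (RPMI-1640, 10% dialyzed FCS, 2 nM FA). Cells were exposed to 30 or 50 μM compound as free ligand for 24, 48 and 72 h and compared with DMSO control. Treatments in triplicate, experiment repeated three times; mean ± SEM.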

[26] = system: KB; assay: Cytotoxicity against human KB cells in low folate medium assessed as reduction in metabolic activity at 30 uM measured after 48 hrs by MTS assay; format: functional, cell-based; in short: as §9
[27] = Stability in pH 8.5 tris-HCl buffer assessed as cleavage of compound in presence of Fe(ClO4)2 and GSH incubated for 3 hrs by LC-MS analysis; details: pH 8.5, 3 h

Retention_time [5] [min] | fold change (FC) [7] | Activity [16] [s⁻¹] | Activity [19] | Structure (SMILES) | Activity [1] | Activity [2] | Activity [8] | Activity [9] | Activity [10] [%] | Activity [11] [%] | Activity [13] [%] | Activity [15] [%] | Activity [20] | Activity [21] | Activity [22] | also measured
 |  |  |  | Nc1nc(=O)c2nc(CNc3ccc(C(=O)N[C@@H](CCC(=O)O)C(=O)O)cc3)cnc2[nH]1 | inactive | Active |  |  |  |  |  |  |  |  |  | Activity [3]: inactive; Activity [4]: inactive
8.77 |  |  |  | Nc1nc(O)c2nc(CNc3ccc(C(=O)N[C@@H](CCC(=O)NCCNC(=O)CCSSC[C@H](NC(=O)CC[C@H](N)C(=O)O)C(=O)NCC(=O)O)C(=O)O)cc3)cnc2n1 |  |  |  |  |  |  |  |  |  |  |  | 
 |  |  |  | Nc1nc2ncc(CNc3ccc(C(=O)N[C@@H](CCC(=O)O)C(=O)O)cc3)nc2c(=O)[nH]1 [FOLIC ACID] |  |  |  |  |  |  |  |  |  |  |  | Activity [6]: Non-Toxic
 | 1.6 | 0.19 | Active | Nc1nc(O)c2nc(CNc3ccc(C(=O)N[C@@H](CCC(=O)NCCNC(=O)CCSSCCC(=O)NCCCNC(=O)c4ccc(CN(Cc5ccccn5)C(c5ccccn5)c5ccccn5)nc4)C(=O)O)cc3)cnc2n1 |  | Active | Non-Toxic | inactive | 22 | 47.2 | 11.2 | 38.8 | inactive | Non-Toxic | inactive | fold change (FC) [1]: 3.5; viability at 72 h, 50 µM [12]: 76.4%; viability at 72 h, 30 µM [14]: 78.9%; Stability [17]: Unstable; Stability [18]: Unstable
9.12 |  |  |  | Nc1nc(O)c2nc(CNc3ccc(C(=O)N[C@@H](CCC(=O)NCCNC(=O)CCS)C(=O)O)cc3)cnc2n1 |  |  |  |  |  |  |  |  |  |  |  | 
 | 1.6 | 0.16 | Active | Nc1nc(O)c2nc(CNc3ccc(C(=O)N[C@@H](CCC(=O)NCCNC(=O)CCCCCCC(=O)NCCCNC(=O)c4ccc(CN(Cc5ccccn5)C(c5ccccn5)c5ccccn5)nc4)C(=O)O)cc3)cnc2n1 | inactive | Active | Non-Toxic | inactive | 58.1 | 82.4 | 62.4 | 88.1 | inactive | Non-Toxic | inactive | Activity [23]: Non-Toxic; Activity [24]: Non-Toxic; Activity [25]: inactive; Activity [26]: inactive; Stability [27]: Stable
